The test system of data set [1] is Plasma. The data set is described as follows: Drug metabolism in Wistar rat plasma assessed as (1S,2S,4aS,5S,6R,8aR)-1-((E)-2-(5-(3-Fluorophenyl)pyridin-2-yl)vinyl)-6-hydroxy-5,8a-dimethyloctahydro-1H-spiro[naphthalene-2,2'-oxirane]-5-carboxylic acid metabolite formation at 10 mg/kg, po administered as single dose measured at 3 hrs post dose by LC-HRMS analysis. The format is ADME, organism-based. The conditions noted are these: in vivo. In short, it runs like this:
(§1)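 Rats dosed orally at 10 mg/kg or 5 mg/kg. Plasma taken at 3.0 h after dosing. Parent and metabolites detected by extracted ion chromatograms.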

Data set [2] has as its system Plasma. The data set is described as follows: Stability in Wistar rat assessed as parent compound level in plasma at 10 mg/kg, po administered as single dose measured at 3 hrs post dose by LC-HRMS analysis. The format is ADME, organism-based. The conditions noted are these: in vivo. The method in brief: as §1
Data set [3] concerns Plasma. As to the kind of experiment: Drug metabolism in Wistar rat plasma assessed as [M1-2H] metabolite formation at 10 mg/kg, po administered as single dose measured at 3 hrs post dose by LC-HRMS analysis. Format: ADME, organism-based. The conditions noted are these: in vivo. In short, it runs like this:
as §1

Data set [4] concerns Plasma. The data set is described as follows: Drug metabolism in Wistar rat plasma assessed as [M1+O] metabolite formation at 10 mg/kg, po administered as single dose measured at 3 hrs post dose by LC-HRMS analysis. The format is ADME, organism-based. The conditions noted are these: in vivo. The method in brief:
as §1

In data set [5] the test system is Plasma. As to the kind of experiment: Drug metabolism in Wistar rat plasma assessed as [M1-CH2-2H] metabolite formation at 10 mg/kg, po administered as single dose measured at 3 hrs post dose by LC-HRMS analysis. The conditions noted are these: in vivo. The format is ADME, organism-based. The method in brief:
as §1

In data set [6] the target is T1, Proteinase-activated receptor 1 (Homo sapiens, UniProt P25116).
T1 sequence (P25116 whole entry): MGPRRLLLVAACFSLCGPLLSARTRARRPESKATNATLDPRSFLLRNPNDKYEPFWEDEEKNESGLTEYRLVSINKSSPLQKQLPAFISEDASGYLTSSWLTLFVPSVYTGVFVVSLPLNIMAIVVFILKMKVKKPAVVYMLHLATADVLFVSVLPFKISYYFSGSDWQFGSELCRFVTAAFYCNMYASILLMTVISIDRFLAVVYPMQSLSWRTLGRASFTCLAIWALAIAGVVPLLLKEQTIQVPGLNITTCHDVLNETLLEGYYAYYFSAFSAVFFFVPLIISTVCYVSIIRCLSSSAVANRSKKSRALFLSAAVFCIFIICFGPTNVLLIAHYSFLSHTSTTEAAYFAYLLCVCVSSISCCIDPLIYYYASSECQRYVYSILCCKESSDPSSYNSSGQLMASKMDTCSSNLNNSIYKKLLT
As to the kind of experiment: Antagonist activity at human PAR1 expressed in HEK293 cells co-expressing Galpha15 assessed as inhibition of haTRAP-induced calcium mobilization preincubated for 15 mins followed by haTRAP addition by calcium-4 dye based FLIPR assay. The format is functional, cell-based. (In general: Calcium assays in cells follow changes in intracellular calcium, usually with a dye or a luminescent sensor.)

Data set [7] can be described thus: AUC (0 to infinity) in Wistar rat plasma at 10 mg/kg, po administered as single dose administered as single dose at 3 hrs post dose by LC-MS/MS analysis. The format is ADME, organism-based. More on the design: dose 10 mg/kg, route oral, time infinity.
In data set [8] the test system is Plasma. As to the kind of experiment: Drug metabolism in Wistar rat plasma assessed as [M1-2H+O] metabolite formation at 10 mg/kg, po administered as single dose measured at 3 hrs post dose by LC-HRMS analysis. The conditions noted are these: in vivo. The format is ADME, organism-based. In short, it runs like this:
as §1

In another data set the test system is Rattus norvegicus. The data set is described as follows: AUC (0 to infinity) in Wistar rat assessed as (1S,2S,4aS,5S,6R,8aR)-1-((E)-2-(5-(3-Fluorophenyl)pyridin-2-yl)vinyl)-6-hydroxy-5,8a-dimethyloctahydro-1H-spiro[naphthalene-2,2'-oxirane]-5-carboxylic acid level in plasma at 10 mg/kg, po administered as single dose at 3 hrs post dose by LC-MS/MS analysis. Format: ADME, organism-based. On the set-up: dose 10 mg/kg, route oral, time infinity. The conditions noted are these: in vivo.

For data set [9], the system named is Plasma. The data set is described as follows: Drug metabolism in Wistar rat plasma assessed as [M0-CH2+O] metabolite formation at 10 mg/kg, po administered as single dose measured at 3 hrs post dose by LC-HRMS analysis. The format is ADME, organism-based. The conditions noted are these: in vivo. The method in brief: as §1
In data set [10] the test system is Plasma. As to the kind of experiment: Drug metabolism in Wistar rat plasma assessed as [M0+H2O] metabolite formation at 10 mg/kg, po administered as single dose measured at 3 hrs post dose by LC-HRMS analysis. Format: ADME, organism-based. The conditions noted are these: in vivo. The method in brief: as §1
In data set [11] the test system is Plasma. As to the kind of experiment: Drug metabolism in Wistar rat plasma assessed as [M0-2H] metabolite formation at 10 mg/kg, po administered as single dose measured at 3 hrs post dose by LC-HRMS analysis. The conditions noted are these: in vivo. The format is ADME, organism-based. The method in brief:
as §1

The test system of data set [12] is Plasma. The data set is described as follows: Drug metabolism in Wistar rat plasma assessed as [M0+O] metabolite formation at 10 mg/kg, po administered as single dose measured at 3 hrs post dose by LC-HRMS analysis. The format is ADME, organism-based. The conditions noted are these: in vivo. In short, it runs like this: as §1
Data set [13] relates to Plasma. The data set is described as follows: Drug metabolism in Wistar rat plasma assessed as [M0-CH2] metabolite formation at 10 mg/kg, po administered as single dose measured at 3 hrs post dose by LC-HRMS analysis. Format: ADME, organism-based. The conditions noted are these: in vivo. In short, it runs like this: as §1

By IC50 is commonly meant the concentration that inhibits the measured activity by half. One may read the AUC(0-inf) as total exposure, with the tail of the curve extrapolated. Higher therefore signals high exposure. One may read the AUC as the area under the concentration-time curve, a measure of exposure.

As to `COC(=O)[C@]1(C)[C@H](O)CC[C@@]2(C)[C@H](/C=C/c3ccc(-c4cccc(F)c4)cn3)[C@@]3(CC[C@@H]21)CO3`, the Drug metabolism result in the data set on Plasma [1], in the data set with Plasma [3], in the data set with Plasma [4], in the data set on Plasma [5] and in the data set on Plasma [8] was “Metabolite_Detected” each time. The Stability result in the data set with Plasma [2] was “Unstable”. Besides, the IC50 in data set [6] amounted to 7 µM. Further, the area under the curve AUC(0-inf) in data set [7] turned out to be 269 ng·h/mL. Moreover, the AUC in the data set on Rattus norvegicus is 8.4127 µg·h/mL.

On to `C[C@]1(CO)[C@H]2CC[C@@]3(CO3)[C@@H](/C=C/c3ccc(-c4cccc(F)c4)cn3)[C@]2(C)CC[C@H]1O`, for which the Drug metabolism entry in the data set on Plasma [1], with Plasma [9], in the data set with Plasma [10], in the data set on Plasma [11], in the data set on Plasma [12] and with Plasma [13] was “Metabolite_Detected” in each case. The Stability result with Plasma [2] is reported as “Unstable”. Also, the IC50 in data set [6] worked out at 9.1 µM.

Values taken from ChEMBL document CHEMBL4038330, “Discovery of Potent Orally Active Protease-Activated Receptor 1 (PAR1) Antagonists Based on Andrographolide” (J Med Chem, 2017).
